A short description of assay [1]: inhibitors of TNFa-induced NFkB p65 translocation, primary screen, imaging, HUVEC, MLSMR starter and 10KST1 sets (AID 438;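 active = inhibition above 20% together with a positive visual image hit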;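 note: compound added about 3h40 before a 20 min TNFalpha stimulation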;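 for inhibition: signal is the nuclear over cytoplasmic p65 intensity ratio per well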). The note with it: HUVEC TNFa-induced p65 nuclear translocation; cell count: measured here: nuclei count (cytotoxicity indicator), at 2.08 µM; inhibition: at 2 µM, stronger effect = higher value, 0% TNFa-plus-vehicle, 100% no-TNFa wells.
Assay [2] is described as follows: endothelial E-selectin expression blockers – imaging, HUVEC, immunofluorescence, MLSMR starter and 10KST1 sets, primary screen (AID 487;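 active = visually confirmed hit in the image check and inhibition above 20%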;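 for inhibition: signal is fraction of cell area covered by stained E-selectin grains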;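 for nuclei count: 100% = median nuclei count of all wells on the same plate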). As to conditions: HUVEC TNFalpha-induced E-selectin immunofluorescence imaging, at 2 µM; inhibition: stronger effect = higher value; nuclei count: measured here: cell number, toxicity.
Assay [3] in a line: Primary imaging screen for DUSP6 inhibitors that restore phospho-Erk in transfected HeLa cells, chemical complementation (AID 609;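 active = compounds giving at least 50% inhibition in the cell-based MKP-3 phosphatase rescue imaging test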;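 for inhibition: phospho-Erk level distribution per well compared with pooled transfected vehicle control wells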). As to conditions: HeLa MKP-3 transfected, phospho-Erk imaging KS statistic, at 10 µM, cells stimulated with TPA for 15 min.
Assay [4] deals with Dual specificity protein phosphatase 6 (Homo sapiens) (UniProt Q16828). The description is as above. The note with it: HeLa MKP-3 transfected, phospho-Erk imaging KS statistic; at 10 µM; stronger effect = higher value; cells stimulated with TPA for 15 min.
The target in assay [5] is Voltage-gated potassium channel subunit beta-2 (Rattus norvegicus) (UniProt P62483). Nature of the assay: inhibitors of rat Kvbeta2 reductase activity – biochemical, NADPH fluorescence, primary screen (AID 622;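 active = fluorescence slope higher than the sample average by over 3 SD, cut at about -0.22 in these data, passing the limit was not always enough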;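 note: slope of raw intensity against log time taken from 70 to 1610 s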). As to conditions: recombinant KvBeta, 4-cyanobenzaldehyde reduction, at 10 µM, stronger effect = higher value.
Assay [6] shares this target. Nature of the assay: enhancers of rat Kvbeta2 NADPH turnover – biochemical, NADPH fluorescence, primary screen (AID 623;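 active = NADPH fluorescence slope more negative than the mean of all samples by about 3 SD, 99.7% confidence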;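 note: fluorescence intensity change per second fitted from 20 to 320 s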). The note with it: Recombinant KvBeta, NADPH fluorescence decrease slope, 10 min; at 10 µM; stronger effect = lower value.
In assay [7] the target is Alpha-2C adrenergic receptor (Homo sapiens) (UniProt P18825). In words: compounds altering alpha2C-coupled GIRK flux – cell-based, HEK293 alpha2C/GIRK1/2, thallium flux, primary screen (AID 624;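 active = fluorescence slope after compound addition differing from the mean of all screened samples at 99.7% confidence, in either direction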;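 note: slope of fluorescence ratio to pre-addition baseline per second over 15 to 24 s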). As to conditions: thallium flux BTC fluorescence, at 10 µM, actives lie on both sides.
A short description of assay [8]: inhibitors of larval lipid processing in zebrafish, primary screen, whole organism, PED6 fluorescence, gall bladder and intestine (AID 686;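 active = a full or partial loss of lipid-probe fluorescence in the fish gall bladder, intestine or both, judged by eye; inactive = no fluorescence loss, or compound toxic to the fish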;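 note: larvae 5 to 7 days old with five fish per well; signal comes from phospholipase A2 cleavage of quenched PED6 carried via bile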). The note with it: Zebrafish larvae PED6 lipid processing, fluorescence scoring; screened at 20 µM (by protocol). Put shortly: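 system = live zebrafish larvae aged 5-7 days, whole organism | probe or stimulus = ingested quenched lipid PED6 at 100 nM | doses = 20 µM single dose | timing = overnight exposure | detection = fluorescence microscopy with visual scoring of gall bladder and intestine | read-out = visual per-well fluorescence inhibition score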

Assay [9] is described as follows: loss of swimming-algae plug formation – whole organism, Chlamydomonas reinhardtii, WT vs cilia-less mutant, absorbance, 96-well, primary screen (AID 463189).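 Note: 0% = wild type cc124 cells in DMSO and 100% = ciliumless bld1 mutant cells.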 The note with it: Chlamydomonas reinhardtii gravitaxis, OD600 absorbance, 2 days; at 10 µM; stronger effect = higher value.
Where [10] appears, read: measured here: cell density z-score.
Setting [11] is: measured here: nuclear c-Myc green intensity z-score.
The mark [12] stands for this setting: measured here: nuclear pErk red intensity z-score, stronger effect = higher value.

Active and inactive are the calls of the source.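 Rule for the calls, unless noted: active = inhibition at or above 50% relative to wild type and mutant plate controls; inactive = inhibition below 50%.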

Sequence of Dual specificity protein phosphatase 6 (Homo sapiens) (Q16828 whole entry, looked up): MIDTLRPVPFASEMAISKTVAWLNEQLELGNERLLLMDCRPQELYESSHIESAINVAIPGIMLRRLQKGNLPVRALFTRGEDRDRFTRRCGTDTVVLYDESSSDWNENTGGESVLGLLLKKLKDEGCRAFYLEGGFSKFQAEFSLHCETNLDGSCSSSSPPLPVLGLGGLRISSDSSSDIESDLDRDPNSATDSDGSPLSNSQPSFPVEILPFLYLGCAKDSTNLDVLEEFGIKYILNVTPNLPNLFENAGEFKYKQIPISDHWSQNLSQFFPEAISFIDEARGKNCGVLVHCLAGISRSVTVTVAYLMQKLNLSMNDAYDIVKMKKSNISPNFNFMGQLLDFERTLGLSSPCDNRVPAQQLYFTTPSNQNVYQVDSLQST
Sequence of Voltage-gated potassium channel subunit beta-2 (Rattus norvegicus) (P62483 whole entry, looked up): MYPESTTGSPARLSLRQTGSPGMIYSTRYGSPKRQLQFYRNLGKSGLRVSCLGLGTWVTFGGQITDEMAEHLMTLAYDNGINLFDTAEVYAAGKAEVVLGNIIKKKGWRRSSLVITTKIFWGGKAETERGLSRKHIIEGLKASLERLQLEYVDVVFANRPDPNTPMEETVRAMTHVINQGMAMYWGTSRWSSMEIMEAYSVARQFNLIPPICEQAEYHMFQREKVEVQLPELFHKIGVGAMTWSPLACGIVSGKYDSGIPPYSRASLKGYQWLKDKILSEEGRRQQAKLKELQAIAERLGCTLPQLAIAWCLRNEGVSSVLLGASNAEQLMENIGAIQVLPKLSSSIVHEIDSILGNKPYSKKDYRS
Sequence of Alpha-2C adrenergic receptor (Homo sapiens) (P18825 whole entry, looked up): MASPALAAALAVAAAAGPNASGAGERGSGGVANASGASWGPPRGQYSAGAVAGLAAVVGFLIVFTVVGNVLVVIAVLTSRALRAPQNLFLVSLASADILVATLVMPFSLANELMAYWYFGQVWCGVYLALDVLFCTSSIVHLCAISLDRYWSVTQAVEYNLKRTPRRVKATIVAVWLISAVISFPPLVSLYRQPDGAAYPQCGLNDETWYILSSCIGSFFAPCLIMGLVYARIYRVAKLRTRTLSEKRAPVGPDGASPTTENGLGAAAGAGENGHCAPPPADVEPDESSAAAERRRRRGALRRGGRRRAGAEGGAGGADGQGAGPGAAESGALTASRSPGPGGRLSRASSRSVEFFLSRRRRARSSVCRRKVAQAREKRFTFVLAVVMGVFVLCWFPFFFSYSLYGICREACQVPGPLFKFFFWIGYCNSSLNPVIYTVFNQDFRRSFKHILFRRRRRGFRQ

As to `Cc1ccc(C2C(C(=O)c3cc4ccccc4o3)=C(O)C(=O)N2CCN(C)C)o1` (stereo unspecified), in assay [1], the cell count worked out at 352. In addition, the inhibition is -3% (inactive) in [1], 23.2% (inactive) in assay [2], -6.48% (inactive) in assay [4] and -11.1% (inactive) in assay [9]. Moreover, in [2], the nuclei count was found to be 101%. Further, the z-score was -1.49 in assay [3] (setting [10]), 2.05 in [3] (setting [11]) and -0.073 in assay [3] (setting [12]). The fluorescence slope in assay [5] was -0.443 (inactive). In addition, in assay [6], the NADPH fluorescence slope was -2.4e-05 (inactive). In addition, in [7], the slope is 0.00982 (inactive). Also, the call in [8] was inactive.
Regarding `Cc1occc(=O)c1OC(=O)Nc1ccccc1`, in [1], the cell count turned out to be 477. Further, the inhibition in assay [1] is -8.6% (inactive); in [2] it was -106% (inactive); in [4], 14% (inactive); in [9], -3.66% (inactive). Also, the nuclei count in [2] was found to be 154%. For the same compound, the z-score was -0.12 in assay [3] (setting [10]), 2.47 in assay [3] (setting [11]) and -1.69 in [3] (setting [12]). For the same compound, the fluorescence slope in assay [5] is -0.524 (inactive). Also, the NADPH fluorescence slope in [6] was -2.3e-05 (inactive). In addition, the slope in assay [7] is 0.00424 (inactive). In assay [8], the outcome was inactive.
With `Cc1cc(-c2cc(-c3ccc(Cl)cc3)nc(N)c2C#N)co1`, the cell count in [1] amounted to 560. Moreover, the inhibition was -6.2% (inactive) in assay [1], 62.4% (inactive) in assay [2], 7.01% (inactive) in [4] and 5.58% (inactive) in [9]. Also, the nuclei count in assay [2] worked out at 173%. Also, the z-score in assay [3] (setting [10]) is 0.0299; in assay [3] (setting [11]) it was -0.21; in assay [3] (setting [12]), -0.449. Besides, in assay [5], the fluorescence slope was -0.294 (inactive). For the same compound, the NADPH fluorescence slope in assay [6] is 4.6e-06 (inactive). In addition, the slope in [7] is 0.00537 (inactive). Moreover, the result in assay [8] was inactive.
In the case of `COC(=O)C(NC(C)=O)(Nc1ccc(Br)cc1)C(=O)OC`, the cell count in assay [1] was 485. The inhibition in assay [1] is -1.7% (inactive); in assay [2], -127% (inactive); in assay [4], 18.2% (inactive); in assay [9], -10.2% (inactive). For the same compound, the nuclei count in assay [2] came to 153%. Further, the z-score is 0.275 in assay [3] (setting [10]), 0.746 in assay [3] (setting [11]) and -1.04 in assay [3] (setting [12]). In addition, the fluorescence slope in assay [5] is -0.537 (inactive). In addition, the NADPH fluorescence slope in assay [6] was -1.5e-05 (inactive). For the same compound, the slope in [7] was 0.00456 (inactive). Besides, the compound was classed as inactive in [8].
As for `Cc1onc(-c2ccccc2Cl)c1C(=O)N1CCN(c2nc3ccccc3s2)CC1`, the cell count in assay [1] is 340. In addition, the inhibition in [1] is -8.1% (inactive); in [2] it was -48.8% (inactive); in [4] it was 25.4% (inactive); in assay [9] it was 13% (inactive). In addition, the nuclei count in [2] was determined as 168%. Also, the figures for the z-score in [3] (setting [10]), in [3] (setting [11]) and in assay [3] (setting [12]) were 1.76, -0.608 and -1.2, respectively. Besides, in assay [5], the fluorescence slope is -0.417 (inactive). In addition, the NADPH fluorescence slope in assay [6] was -0.000136 (inactive). The slope in assay [7] was 0.00481 (inactive). The call in [8] was inactive.
On to `Cc1cc(C)cc(CC2CC(=O)N(c3cc(C)on3)C2=O)c1` (stereo unspecified), for which the cell count in assay [1] worked out at 491. In addition, the inhibition in assay [1] is -7% (inactive); in [2], -80.4% (inactive); in assay [4], 3.66% (inactive); in [9], 2.69% (inactive). In [2], this compound yielded a nuclei count of 132%. In addition, the results for the z-score in assay [3] (setting [10]), in assay [3] (setting [11]) and in assay [3] (setting [12]) were -0.204, -0.209 and 1.15, respectively. Further, the fluorescence slope in assay [5] was -0.517 (inactive). For the same compound, the NADPH fluorescence slope in assay [6] was -6.6e-05 (inactive). Further, the slope in [7] was 0.00547 (inactive). In addition, the compound was classed as inactive in assay [8].
Turning to `COCCNc1cc(C)c(C#N)c2nc3ccccc3n12`, in assay [1], the cell count turned out to be 564. Further, the inhibition in [1] is 2.6% (inactive); in assay [2], -78.8% (inactive); in assay [4], 13.9% (inactive); in assay [9] it was -12.3% (inactive). In addition, the nuclei count in assay [2] turned out to be 108%. For the same compound, the z-score was -2.44 in [3] (setting [10]), 1.04 in [3] (setting [11]) and -1.31 in [3] (setting [12]). Moreover, in assay [5], the fluorescence slope was -0.383 (inactive). The NADPH fluorescence slope in [6] is 1.2e-06 (inactive). Also, the slope in assay [7] was 0.00535 (inactive). The compound was classed as inactive in assay [8].

Source of the values: PubChem BioAssay.
